Most compounds without a hit are left out; they make up all but 9.3% or so of the library.
hDAT+cocaine = changed human dopamine transporter uptake under cocaine IC80; Q01959; LLC-PK1 hDAT cells, [14C]-dopamine uptake with cocaine IC80; actives deviate in either direction; B-score at 10 µM; actives 1.3% (n = 110,000); AID 449768;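 active means Z score or B-score, a plate-position-corrected score, falls beyond the plate's 99.7% confidence bounds, in either direction; inactive means both scores lie inside the 99.7% bounds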;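 further: scored against the spread of the other compound wells on the same plate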
PostGolgi yeast = growth inhibition of a yeast mutant, post-Golgi transport screen; post-Golgi transport phenotypic cell assay; inhibition, % at 10 µM; actives 0.9% (n = 98,000);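 further: yeast cells grown in 1536-well plates; yeast grown about 18 h at 30C before absorbance read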
D1 allo mod = allosterically modulates the human D1 dopamine receptor. P21728. actives 5.9% (n = 58,000). B-score at 10 µM. HEK293 D1, CRE-luciferase, dopamine EC30 potentiation; actives deviate in either direction. AID 641;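 active means luminescence count or its row- and column-corrected plate score outside the 99.7% band of the plate's sample wells, on either side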
Target sequence (P21728 whole entry, looked up): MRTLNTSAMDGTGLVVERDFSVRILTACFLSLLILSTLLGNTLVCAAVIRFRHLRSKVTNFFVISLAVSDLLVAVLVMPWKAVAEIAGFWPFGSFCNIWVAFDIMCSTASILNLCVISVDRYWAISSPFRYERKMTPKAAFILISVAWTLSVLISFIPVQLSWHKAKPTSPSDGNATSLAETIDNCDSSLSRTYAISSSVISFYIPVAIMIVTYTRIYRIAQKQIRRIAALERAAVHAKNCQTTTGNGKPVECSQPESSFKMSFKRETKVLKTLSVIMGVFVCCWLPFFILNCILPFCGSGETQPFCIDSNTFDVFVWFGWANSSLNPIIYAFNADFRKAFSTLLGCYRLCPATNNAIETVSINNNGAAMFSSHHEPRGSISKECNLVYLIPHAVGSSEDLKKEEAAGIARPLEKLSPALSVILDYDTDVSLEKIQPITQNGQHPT
PostGolgi ctrl = inhibits growth of the yeast control strain; efflux-deficient yeast background strain, growth absorbance A615, 16 h; actives 5% (n = 98,000); inhibition, % at 10 µM
tolC growth inh = E. coli tolC mutant growth inhibition; E. coli BW25113 tolC mutant growth, OD615; growth inhibition, % at 10 µM (by protocol); actives 2.2% (n = 65,000); AID 573;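 active means growth inhibition at or above a cutoff equal to the mean over every tested compound plus 3 SD, cut at about 60% in these data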;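 further: growth measured after 20 h incubation at 37 °C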
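Doses: one dose of 10 µM final / Material: E. coli BW25113 ΔtolC::kan, tolC deletion mutant strain / Buffer or medium: LB with kanamycin 50 µg/mL / Evaluation: percent growth inhibition / Detection: optical density read at 615 nm / Incubation: 37 °C, 20 h exposure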
Ecoli WT expand = E. coli BW25113 growth inhibition, expanded screen; OD600 absorbance; growth inhibition, % at 100 µM; actives 0.15% (n = 98,000); AID 710;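 active means growth inhibition above about 50% at one test dose, limit read from the data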;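 further: growth measured after 20 h incubation at 37 °C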
* marks the source's active call; other numbers are inactive results; x = no result given. Unless noted, no stated cut-off is given here; in the data, active means inhibition above about 30%; inactive means the rest.

SMILES	hDAT+cocaine	PostGolgi yeast	D1 allo mod	PostGolgi ctrl	tolC growth inh	Ecoli WT expand
c1nc(NCCN2CCOCC2)c2sc3nc(N4CCOCC4)c4c(c3c2n1)CCC4	x	x	6.85*	x	12.6	x
CC1CCc2cc(F)ccc2N1C(=O)c1cc2nc(-c3ccco3)cc(C(F)(F)F)n2n1 (configuration not stated)	0.208	1.8	-0.401	20.2	62.7*	-3.0
O=C(CSc1ccc2nnc(-c3ccccc3)n2n1)N1CCCCC1	x	x	-0.104	x	-4.0	x
Nc1nc(SCc2ccccc2)ns1	-0.0306	-5.7	1.68	18.6	3.7	11.0
Cc1ccc(NC(=O)Cc2ncc(C(F)(F)F)cc2Cl)cc1Cl	-0.425	-11.1	x	6.0	x	-6.0
CCCCn1c(CN2CCN(C(=O)OCC)CC2)nc2c1c(=O)[nH]c(=O)n2C	1.24	-1.4	x	-1.1	-2.1	3.0
CN1CCc2c(c3ccccc3n2C)C1	-0.591	13.8	x	9.2	x	1.0
CCOC(=O)N1CCN(c2ccc(S(=O)(=O)N(Cc3ccccc3)Cc3ccccc3)cn2)CC1	0.513	34.2*	-0.877	-4.3	19.4	4.0
CCC(=O)Nc1cccc(NC(=O)c2ccc(C)c([N+](=O)[O-])c2)c1	0.0523	-6.0	x	0.7	x	7.0
Cc1ccc(S(=O)(=O)N2CCC(C(=O)N3Cc4ccccc4C3)CC2)cc1	0.00627	15.5	1.08	37.4*	22.5	2.0
Cc1cccc(C2Nc3ccccc3C(=O)N2c2ccccc2)n1 (configuration not stated)	-0.141	30.5*	0.0457	7.5	-3.0	2.0
O=C1Nc2cc(Cl)c(Cl)cc2N(O)N1c1ccc(Cl)c(Cl)c1	0.0127	-2.3	x	3.0	x	14.0
O=S(=O)(Nc1ncnc2sc3c(c12)CCC3)c1ccc(Cl)s1	-2.39*	3.0	-0.016	21.1	62.8*	-2.0
COc1ccc2c(c1)c1nnc(SCC(=O)N3C(C)CCCC3C)nc1n2C (configuration not stated)	1.13	0.2	0.184	10.7	15.6	-7.0
CCOc1ccc(C2c3cc(OC)c(OC)cc3CC(=O)N2c2ccc(OC)cc2)cc1 (configuration not stated)	0.571	-5.6	x	1.5	x	9.0
O=C1CC(c2ccc(F)cc2)CC(O)=C1C=NCCN1CCN(C(=O)Nc2ccccc2)CC1 (configuration not stated)	-0.299	-3.3	-1.07	4.3	-23.2	3.0
CCN1CCCC1CN(Cc1cc2cc(C)ccc2[nH]c1=O)C(=O)Nc1ccccc1OC (configuration not stated)	0.657	6.9	-1.17	33.9*	-12.1	6.0
C=CCn1c(N)cc(=O)nc1SC(C)C(=O)Nc1cccc2ccccc12 (configuration not stated)	-0.237	x	x	x	x	x
CCc1nnc(NC(=O)c2ccc(S(=O)(=O)N(CCOC)CCOC)cc2)o1	-1.59	-13.9	x	5.9	-4.6	-3.0
Cc1ccc(-c2n[nH]c3c2CCC3)cc1	-0.017	-4.5	x	14.5	x	27.0
COc1ccc(OC)c(S(=O)(=O)Nc2ccc(O)c(Sc3ncn[nH]3)c2)c1	-0.224	-5.0	-0.153	42.8*	0.0	-1.0
O=C(NCc1cccc(Br)c1)C1CC2Cn3c(nc4ccccc43)C2N1c1ccccc1 (configuration not stated)	-0.965	x	x	x	x	x
O=C(/C=C/c1ccccc1)NC(NC(=S)Nc1ccc(Cl)cc1)C(Cl)(Cl)Cl (configuration not stated)	-2.76*	-4.2	x	12.6	x	-3.0
CC(C)(C)C(=O)Cn1c(=N)n(Cc2ccccc2)c2ccccc21	1.13	1.4	-3.29*	47.8*	100.0*	1.0
COc1ccc(C(C)=O)c(Oc2nc(CN3CCOCC3)nc3scc(-c4cccs4)c23)c1	-0.734	4.7	0.721	42.2*	6.6	2.0
SMILES	hDAT+cocaine	PostGolgi yeast	D1 allo mod	PostGolgi ctrl	tolC growth inh	Ecoli WT expand
O=C(Nc1ccc(Cl)cc1)OCCn1nnnc1C(c1ccccc1)N1CCOCC1 (configuration not stated)	1.45	0.1	0.292	-3.2	0.6	30.0
CCCc1ccc(-c2c(C)sc(N)c2C#N)cc1	-0.304	5.2	x	43.1*	x	-2.0
CC(C)n1c(SCC(N)=O)nc2c1c(=O)[nH]c(=O)n2C	0.169	-4.4	-0.0813	12.7	-0.8	-12.0
Cc1nnc(-c2cccc(Br)c2)c2cn(-c3ccccc3Cl)nc12	0.0266	102.0*	x	27.2	x	6.0
O=C(OC(C(=O)NCC1CCCO1)c1ccccn1)c1cccs1 (configuration not stated)	0.461	-1.1	0.0423	-1.6	-18.4	7.0
Cc1cc(C#N)c(C)n1-c1cc(S(=O)(=O)N2CCOCC2)ccc1N1CCCC1	1.27	2.6	x	27.3	x	-1.0
Cc1ccc(S(=O)(=O)N(CC(=O)N2CCC(C)CC2)Cc2ccccc2F)cc1	-0.585	-5.2	x	37.5*	x	1.0
COC(=O)C(C)N(C(=O)c1ccc(C(=O)c2ccccc2)cc1)c1c(C)cccc1C (configuration not stated)	-0.16	-16.0	x	16.3	x	-5.0
CN(C)S(=O)(=O)Nc1ccc2c(c1)Cc1ccccc1-2	-0.507	15.2	x	11.4	-26.3	0.0
O=C(N/N=C/c1ccc(Br)cc1)c1ccccc1-n1cccc1	-0.218	-1.0	x	31.3*	x	-4.0
Nc1nc(SCC(=O)Nc2ccccc2-c2ccccc2)n[nH]1	-0.942	2.0	x	0.8	x	3.0
COc1ccc(Nc2ncnc3c2cnn3Cc2ccccc2)cc1	3.2*	x	x	x	11.3	x
CC(C)CCn1cnc2c(cnn2-c2ccc(Cl)cc2)c1=O	0.0914	-4.5	x	3.4	-3.2	1.0
COC(=O)CCC(=O)Nc1cccc(Br)c1	-1.4	-2.2	0.421	7.6	-17.5	7.0
COC(=O)c1ccccc1NC(=O)N1CCN(S(=O)(=O)c2ccc(Cl)cc2)CC1	-0.0194	3.1	x	42.7*	25.2	4.0
COc1ccc(CCN2C(=O)C(O)=C(C(=O)c3ccco3)C2c2cccs2)cc1OC (configuration not stated)	-3.33*	2.0	-0.435	11.8	21.8	4.0
O=C(C1=COCCO1)N1CCN(C(c2ccccc2)c2ccccc2)CC1	-0.0575	-6.0	0.646	3.5	10.9	-8.0
O=C(CCCNC(=O)/C(=C\c1ccc(F)cc1)NC(=O)c1ccccc1)OCc1ccccc1	-1.74	-0.1	x	6.2	x	-7.0
O=C(c1ccco1)N1CCN(C(=O)c2cccn3c(=O)c4c5c(sc4nc23)CCCC5)CC1	x	x	3.82*	x	19.1	x
C#CCNC(=O)C1=C[C@H](c2ccccc2)[C@@H](CCCO)[C@H](OCC)O1	0.0216	x	x	x	x	x
CCCCOc1ccc(NC2=NC3(CCCCC3)N=C(N)N2)cc1	1.24	-2.9	-3.22	29.8	98.9*	59.0*
CCCC(=O)C1=C(c2ccccc2)C(C#N)(C#N)C(C#N)=C1N	x	-9.9	-0.833	-1.9	8.1	0.0
Cc1ccc2cc(C)c3nnc(SCC(=O)Nc4nc5c(s4)CCCC5)n3c2c1	0.238	0.2	x	3.4	x	0.0
Cc1csc(SCC(=O)Nc2sc3c(c2C#N)CCC3)n1	0.179	28.7	x	32.4*	x	-10.0
CN1C(=O)c2cccc3c(S(=O)(=O)NCc4ccco4)ccc1c23	-0.121	-6.3	0.288	4.0	16.3	-1.0

Source: PubChem (several laboratories)
